Screening results (PubChem BioAssay)
Rows were chosen to be rich in hits. Some 11% of all compounds tested hit in one or more screens of this group.
WT yeast gro inh – growth inhibition of WT yeast, mitochondrial fusion screen; inhibition, % at 10 µM; AID 1362; hit rate 2.1% among 190,000; mitochondrial fusion phenotypic screen, WT strain; in the data active = inhibition above about 58%; tested in S. cerevisiae
Diaphorase act – counter-screen for diaphorase-based assays: diaphorase activators and chemical reducers; Diaphorase/resazurin coupled assay, resorufin fluorescence, 16 min; hits give high values; 1 = vehicle wells, 0 = NADH-free wells; activation factor at 20 µM; hit rate 0.005% among 190,000; AID 1229;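 active = diaphorase activity raised at least twofold by the compound at 20 µM; inactive = activation factor below 2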
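Material: purified diaphorase enzyme from Clostridium kluyveri / Medium: HEPES pH 7.4 buffer with MgCl2 and Tween 20 / Schedule: enzyme reaction of 16 min at room temperature / Measured by: resorufin fluorescence, excitation 544 nm, emission 590 nm / Evaluation: rise in resorufin formation, marking diaphorase activation or chemical reduction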
G6PDH counter – inhibits Leuconostoc G6PDH, flagging false hits in G6PDH-based assays; Purified L. mesenteroides G6PDH, diaphorase/resazurin coupled fluorescence, 45 min; inhibition, % at 5 µM; hit rate 0.12% among 200,000
Diaph inh CS – inhibits diaphorase or chemically oxidizes, flagging diaphorase assay artifacts. diaphorase resazurin-to-resorufin fluorescence, NADH, 16 min; bacterial (C. kluyveri) enzyme, not human. inhibition, % at 20 µM. hit rate 0.69% among 190,000;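 active = primary screen inhibition at 20 µM above a set limit, cut at about 50% in these data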;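 note: plate controls were DMSO with full reaction for no effect and wells lacking NADH for full effect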
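Detection: fluorescence of resorufin formed from resazurin, Ex 544/Em 590 nm; test system: Clostridium kluyveri diaphorase enzyme; amount: 0.14 U/mL diaphorase, enzyme working solution; times: 16-min room-temperature incubation before reading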
Lmaj promast – reduces viability of Leishmania major promastigotes; resazurin fluorescence viability; inhibition, % at 10 µM; hit rate 9% among 200,000; AID 1063;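 note: promastigotes grown with compound for 44 hours at 28 °C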
* = called active by the depositor; nt = no result shown; ! = repeats disagree. Cut-off read from the data, not from the text of the source, unless noted: active = inhibition above about 50%; inactive = the rest.

SMILES | WT yeast gro inh | Diaphorase act | G6PDH counter | Diaph inh CS | Lmaj promast
Cc1ccc(-n2c(-c3ccccc3)c[n+]3c2CCc2ccccc2-3)c(C)c1 | 14 | 0.8 | -3 | 16 | 101*
COC(=O)Nc1ccc2c(c1)ncn2C1CCCCC1 | -19 | 0.8 | 3 | 19 | 20
COc1ccc(OCc2cc(-c3ccc(Cl)cc3)no2)cc1 | -6 | 1 | 0 | 3 | -3
O=C(Nc1cc([N+](=O)[O-])ccc1Cl)C1CC1 | -1 | 1 | 5 | 0 | -6
CC(NCC(O)COc1ccc(S(=O)(=O)N2CCOCC2)cc1)c1ccccc1 (configuration not stated) | -9 | 0.9 | 1 | 13 | 31
COc1ccc(NC(=S)Nc2ccc(N)c([N+](=O)[O-])c2)cc1 | 12 | 0.8 | -6 | 25 | 100*
c1ccc(CN2CCN(c3nc(-c4ccccc4)nc4ccccc34)CC2)cc1 | 54 | 1 | 6 | -4 | 68*
O=C(c1ccccc1SCc1ccccc1)N1CCOCC1 | -2 | 1 | 9 | 3 | -2
CC1CCN(c2cc(N3CCN(C(=O)c4ccc(F)c(F)c4)CC3)c([N+](=O)[O-])cc2F)CC1 | 24 | 0.9 | 12 | 13 | 3
CCC(c1nnnn1Cc1ccccc1)N(Cc1ccco1)Cc1cc2cc(OC)ccc2[nH]c1=O (configuration not stated) | 14 | 0.7 | 7 | 25 | 18
CC(=O)c1ccc(Sc2nnc(C)s2)c([N+](=O)[O-])c1 | 13 | 0.9 | 7 | 8 | 22
CC1CN(CCCSc2ccc(Cl)cc2)CC(C)O1 (configuration not stated) | 25 | 0.9 | 24 | 9 | 85*
CCC(C)N(C)Cc1cccc(C2(O)CCN(S(=O)(=O)c3ccc(F)cc3)CC2)c1 (configuration not stated) | 4 | 0.8 | 8 | 17 | 100*
COc1cccc(C(c2nnnn2Cc2ccccc2)N2CCN(C3CCCC3)CC2)c1OC (configuration not stated) | -3 | 0.8 | 4 | 16 | 98*
CN(C)CCCN=Cc1c(O)n(Cc2ccc3c(c2)OCO3)c(=O)c2ccccc12 | -4 | 1 | -1 | -1 | 98*
CCc1ccc2c(c1)CCCN2C(=O)c1ccccc1C(=O)O | 1 | 0.9 | 10 | 13 | 99*
CCCCC(NC(=O)c1ccccc1)C(=O)OCC(=O)N1c2ccccc2Sc2ccccc21 (configuration not stated) | 17 | 0.9 | 14 | 11 | 75*
COc1ccccc1N1C(C)=CC(=C(C#N)c2nc3ccccc3s2)C=C1C | -9 | 0.6 | -42 | 36 | 52*
COc1ccc(/C=C2\SC(=O)N(CCC(=O)Nc3ccccc3)C2=O)cc1OC | -5 | 0.9 | -3 | 12 | 53*
Cc1cccc(NC(=O)CCC(=O)OCC(=O)c2ccc(Oc3ccc([N+](=O)[O-])cc3)cc2)c1 | -6 | 0.3 | -2 | 67* | -6
COc1cc(OC)cc(C(=O)NC(C)c2ccc(Br)cc2)c1 (configuration not stated) | 14 | 0.9 | 16 | 6 | 37
CN(C)S(=O)(=O)c1ccc(Cl)c(NC(=O)COc2ccccc2[N+](=O)[O-])c1 | 0 | 0.9 | 10 | 8 | 6
CCCCNC(=O)CN1C(=O)NC2(CCCc3ccccc32)C1=O (configuration not stated) | 14 | 0.9 | 2 | 6 | -2
Cn1c(N)c(C(=O)COC(=O)C2(c3ccccc3F)CCCC2)c(=O)n(C)c1=O | 13 | 0.9 | 10 | 14 | 79*
CC1CCCC2(C1)NC(=S)N(c1ccccc1)N2 (configuration not stated) | 30 | 1 | 6 | 3 | 84*
SMILES | WT yeast gro inh | Diaphorase act | G6PDH counter | Diaph inh CS | Lmaj promast
CCOCCn1c(-c2ccc(OC)cc2)nc2ccccc21 | 16 | 1 | -2 | -1 | 43
N#CC1=C(N)NC(SCc2ccccc2)=C(C#N)C12CCCC2 | 12 | 0.8 | 0 | 24 | 26
O=c1ncn(-c2ccccc2F)c2ncccc12 | 3 | 0.9 | 6 | 11 | -4
O=C1C(Cl)=C(Nc2cccc(O)c2)C(=O)N1Cc1ccccc1 | 30 | 0.8 | 4 | 22 | 14
COc1ccc(OC)c(S(=O)(=O)N2C(C)CCCC2C)c1 (configuration not stated) | 1 | 0.8 | 8 | 22 | -2
COc1cnc(-c2ccccn2)nc1N(C)C | 36 | 1 | 36 | 4 | 100*
CCOc1ccc(C(=O)NC(=S)Nc2ccc(N3CCC(C)CC3)cc2)cc1[N+](=O)[O-] | 13 | 0.9 | 0 | 8 | 87*
Cn1c2c(c(=O)n(C)c1=O)C(C(F)(F)F)(C(F)(F)F)N=C(CCC1CCCCC1)N2 | 35 | 0.9 | 9 | 15 | 90*
O=C(CN(c1ccc(F)cc1)S(=O)(=O)c1ccc2c(c1)OCCO2)Nc1ccccc1 | 25 | 0.8 | 3 | 15 | 80*
CCOC(=O)C=Nc1c(N)n(C)c(=O)n(C)c1=O | 3 | 1 | 8 | 4 | 30
O=C1c2cccc3cccc(c23)C(=O)N1CC1CCN(S(=O)(=O)c2ccc(F)cc2)CC1 | 15 | 0.8 | -14 | 17 | 98*
Fc1ccc(N2CCN(Cc3cnc(N4CCOCC4)s3)CC2)cc1 | -14 | 0.9 | 3 | 5 | 64*
CC1=C(C(=O)OC(C)C)C(c2ccc(N(C)C)cc2)C2=C(CC(C)(C)CC2=O)N1 (configuration not stated) | 9 | 0.8 | 3 | 16 | 23
COC(=O)c1ccc2c(=O)[nH]c(CSc3nc(C)cs3)nc2c1 | 6 | 1 | 2 | 1 | -8
CC(=O)N(C)c1ccc(NC(=O)/C=C/c2ccccc2Cl)cc1 | 11 | 0.9 | 22 | 5 | 60*
COc1ccc(N2Cc3cccc(C(=O)NC(C)CCc4ccco4)c3C2=O)cc1 (configuration not stated) | 16 | 0.7 | 2 | 25 | -3
Cc1cc(C)c2c(c1)-c1c(ssc1=S)C(C)(C)N2C(=O)CN1C(=O)c2ccccc2C1=O | 18 | 0.9 | 15 | 7 | 97*
CN1CCN(c2nc(-c3ccncc3)nc3ccccc23)CC1 | -5 | 0.9 | -3 | 8 | 100*
CCc1ccc(CNc2ccc3c(c2)ncn3C)cc1 | 13 | 0.9 | 10 | 12 | 28
COCCCn1c2nc3ccccc3nc2c2c(=O)n(-c3ccccc3OC)cnc21 | 16 | 0.9 | -24 | 10 | 19
S=C(NCCSCc1ccc(Cl)cc1Cl)Nc1ccccc1 | 80* | 0.8 | 10 | 16 | 84*
CC1CCN(C2CC(=O)N(c3ccccc3)C2=O)CC1 (configuration not stated) | 7 | 0.9 | 10 | 5 | -2
O=C(Nc1nc(-c2ccc(S(=O)(=O)N3CCCC3)cc2)cs1)c1ccco1 | 14 | 0.7 | -37 | 34 | 97*
O=C(NCc1ccco1)c1nc2nc(-c3cccs3)cc(C(F)(F)F)n2n1 | -1 | 0.7 | 2 | 30 | 4
